From PubChem BioAssay
Values joined by “and” are separate entries in the source; they are usually repeats but may differ in a detail not shown here. Equal entries are not always repeated. Active and inactive are the calls of the source.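 Rule for the calls, unless noted: active = viability loss from added drug above about 55%, and viability with drug at most 40%, in both replicates (limit read from the data, passing the limit was not always enough); inconclusive = both conditions met in only one replicate; inactive = neither replicate meets both conditions.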

Columns and labels:
[1] = Her2 expression decrease, cell viability multiplex – SKBR3 breast tumor cells, AlphaScreen, ATP viability, primary screen (AID 461;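 active = Her2 level under about 52% in both replicate screens, with viability over 70% of control, limit read from the data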;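 for Her2 level: lower value means less Her2 protein in the cells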;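 for viability: percent of carrier control wells set as 100% viability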); conditions: SKBR3 Her2 protein level, 18-24 h, measured here: SKBR3 viability, ATP luminescence, at 10 µM
[2] = biological target: Receptor tyrosine-protein kinase erbB-2 (Homo sapiens) (UniProt P04626); test: as above; conditions: 18-24 h, at 10 µM, stronger effect = lower value
[3] = reduced viability of SK-BR-3 breast cancer cells – cell-based, 24 h, human, pilot screen (AID 572;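 active = viability at or below 10% of carrier control in both of two separate runs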;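 note: compound exposure lasted between 18 and 24 h rather than exactly 24 h; 100% = carrier-treated control wells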); conditions: SK-BR-3 viability, CellTiter-Glo luminescence, at 10 µM, stronger effect = lower value
[4] = HUVEC growth inhibition – cell-based, human, primary screen (AID 575;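 active = viability at or below 30% in both replicate assays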;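 note: 100% = median of untreated cell wells with 0.1% DMSO on each plate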); conditions: HUVEC proliferation, CellTiter-Glo luminescence, 72 h; at 10 µM; stronger effect = lower value
How it was run: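 Material: primary human umbilical vein endothelial cells / Schedule: 72 h exposure, 37 °C, 5% CO2, 30 min RT equilibration / Signal: ATP-based CellTiter-Glo luminescent read / Read-out basis: percent of median DMSO-control luminescence / Control set: 32 DMSO-only cell-control wells (high), 32 MePR drug-control wells (low) per plate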

[5] = H69AR cell proliferation blockers – human, duplicate replicates, primary screen (AID 580;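 active = viability at or under a set limit in both replicates, limit being median viability minus 3 SD, cut at about 48% in these data, passing the limit was not always enough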;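 note: 100% = mean luminescence of untreated wells and 0% = no signal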); conditions: H69AR lung tumor cells viability, ATP luminescence, 72 h; at 10 µM; stronger effect = lower value
[6] = MRP1 drug-resistance reversers in H69AR cells – cell-based, doxorubicin co-treatment, pilot screen (AID 601); conditions: CellTiter-Glo, 72 h, at 10 µM; for differential viability (reversal): stronger effect = higher value
[7] = yeast transport mutant growth inhibition pilot in 384-well plates, post-Golgi transport modulator project (AID 636; in the data active = inhibition above about 31%); conditions: absorbance 615 nm, about 18 h, stronger effect = higher value
[8] = growth suppression of yeast trafficking mutant, preliminary HTS, modulators of trafficking downstream of Golgi apparatus project, 1536-format plate, OD 615 nm (AID 637; in the data active = inhibition above about 30%); conditions: yeast transport mutant growth, absorbance 615 nm, 18 h; stronger effect = higher value
[9] = H69AR cells + 2 uM doxorubicin, measured here: viability with 2 uM doxorubicin, stronger effect = lower value
[10] = H69AR cells, compound alone cytotoxicity

Receptor tyrosine-protein kinase erbB-2 (Homo sapiens), sequence (P04626 whole entry, looked up): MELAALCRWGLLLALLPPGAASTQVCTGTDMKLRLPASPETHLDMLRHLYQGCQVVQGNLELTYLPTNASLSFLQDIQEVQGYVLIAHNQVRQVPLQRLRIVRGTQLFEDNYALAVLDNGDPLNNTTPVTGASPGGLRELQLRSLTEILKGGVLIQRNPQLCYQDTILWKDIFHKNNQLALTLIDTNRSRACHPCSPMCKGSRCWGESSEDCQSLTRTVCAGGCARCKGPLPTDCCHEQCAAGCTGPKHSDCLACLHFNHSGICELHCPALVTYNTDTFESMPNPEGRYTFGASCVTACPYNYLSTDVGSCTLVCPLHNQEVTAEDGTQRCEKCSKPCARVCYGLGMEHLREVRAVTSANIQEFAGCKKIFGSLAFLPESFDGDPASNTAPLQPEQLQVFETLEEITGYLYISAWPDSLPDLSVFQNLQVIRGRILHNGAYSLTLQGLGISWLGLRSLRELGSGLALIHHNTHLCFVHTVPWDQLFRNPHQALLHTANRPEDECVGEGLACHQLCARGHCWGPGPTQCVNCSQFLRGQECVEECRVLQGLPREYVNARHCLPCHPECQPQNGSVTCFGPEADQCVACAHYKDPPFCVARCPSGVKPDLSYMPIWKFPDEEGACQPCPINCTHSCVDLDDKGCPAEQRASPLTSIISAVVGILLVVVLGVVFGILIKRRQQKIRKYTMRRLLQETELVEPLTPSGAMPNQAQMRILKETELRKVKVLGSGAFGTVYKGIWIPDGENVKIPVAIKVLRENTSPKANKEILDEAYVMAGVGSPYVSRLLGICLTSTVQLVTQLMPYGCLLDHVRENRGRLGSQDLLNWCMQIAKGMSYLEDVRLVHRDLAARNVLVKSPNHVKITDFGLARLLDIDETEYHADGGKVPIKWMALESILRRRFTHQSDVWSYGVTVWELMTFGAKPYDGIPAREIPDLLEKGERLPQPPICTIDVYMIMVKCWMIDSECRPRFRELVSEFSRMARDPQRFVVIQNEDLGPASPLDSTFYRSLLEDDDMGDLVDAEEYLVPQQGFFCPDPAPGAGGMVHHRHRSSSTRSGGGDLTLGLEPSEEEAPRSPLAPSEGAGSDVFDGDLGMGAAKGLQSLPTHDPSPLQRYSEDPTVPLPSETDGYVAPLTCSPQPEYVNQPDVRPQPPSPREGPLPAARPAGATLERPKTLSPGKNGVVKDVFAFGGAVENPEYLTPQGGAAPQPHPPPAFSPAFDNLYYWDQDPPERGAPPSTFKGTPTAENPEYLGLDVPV

With CC(C)N(C=O)C1(C(=O)NC2CCCCC2)CCCCC1 the viability [1] was 100%, the Her2 level [2] was 106% (inactive) and the viability [3] was 100% (inactive). For the same molecule, the viability [4] was 97.9% (inactive), the viability [5] was 112% (inactive) and the differential viability (reversal) ([6]; H69AR cells + 2 uM doxorubicin) was 13.7% (inactive). The viability [6, 9] was 97.9%, the viability [6, 10] was 112% and the inhibition [7] was -0.53% (inactive). For the same molecule, the inhibition [8] was -6.61% (inactive).
In the case of COc1cccc(NC(=O)N2CCCC2C(=O)NC(C)C)c1 (stereo not given), the viability [1] was 112%, the Her2 level [2] was 78% (inactive) and the viability [3] was 112% (inactive). For the same molecule, the viability [4] was 82.6% (inactive), the viability [5] was 99.1% (inactive) and the differential viability (reversal) ([6]; H69AR cells + 2 uM doxorubicin) was 11.2% (inactive). The viability [6, 9] was 87.8%, the viability [6, 10] was 99.1% and the inhibition [7] was -5.07% (inactive). The inhibition [8] was 9.51% (inactive).
In the case of CCCC(=O)N(c1ccc2oc(=O)sc2c1)S(=O)(=O)c1ccccc1, the viability [1] was 75.5%, the Her2 level [2] was 78.5% (inactive) and the viability [3] was 75.5% (inactive). The viability [4] was 78.3% (inactive), the viability [5] was 60% (inactive) and the differential viability (reversal) ([6]; H69AR cells + 2 uM doxorubicin) was -20.9% (inactive). For the same molecule, the viability [6, 9] was 80.9%, the viability [6, 10] was 60% and the inhibition [7] was -2.86% (inactive). For the same molecule, the inhibition [8] was -3.81% (inactive).
With CCCCSc1cc(C)nc2ncnn12 the viability [1] was 98.5%, the Her2 level [2] was 131% (inactive) and the viability [3] was 98.5% (inactive). For the same molecule, the viability [4] was 75.2% (inactive), the viability [5] was 99.7% (inactive) and the differential viability (reversal) ([6]; H69AR cells + 2 uM doxorubicin) was -1.97% (inactive). For the same molecule, the viability [6, 9] was 102%, the viability [6, 10] was 99.7% and the inhibition [7] was 5.71% (inactive). For the same molecule, the inhibition [8] was -0.67% (inactive).
For CCC(C)NC(=O)C1(C)CCC(=O)N1CCc1ccc(OC)c(OC)c1 (stereo not given), the viability [1] was 104%, the Her2 level [2] was 95% (inactive) and the viability [3] was 104% (inactive). The viability [4] was 95.4% (inactive), the viability [5] was 86.1% (inactive) and the differential viability (reversal) ([6]; H69AR cells + 2 uM doxorubicin) was -8.14% (inactive). For the same molecule, the viability [6, 9] was 94.2%, the viability [6, 10] was 86.1% and the inhibition [7] was -1.04% (inactive). The inhibition [8] was -1.27% (inactive).
In the case of CCn1c(C(=O)N2CCCC(C(=O)NCCCc3ccccc3)C2)cc2sccc21 (stereo not given), the viability [1] was 102%, the Her2 level [2] was 96.5% (inactive) and the viability [3] was 102% (inactive). For the same molecule, the viability [4] was 64.3% (inactive), the viability [5] was 96.7% (inactive) and the differential viability (reversal) ([6]; H69AR cells + 2 uM doxorubicin) was 3.47% (inactive). The viability [6, 9] was 93.2%, the viability [6, 10] was 96.7% and the inhibition [7] was -2.08% (inactive). For the same molecule, the inhibition [8] was -9.84% (inactive).
With COCCn1c(C)cc(C(=O)COC(=O)CCN2C(=O)c3ccccc3C2=O)c1C the viability [1] was 94.5%, the Her2 level [2] was 98.5% (inactive) and the viability [3] was 94.5% (inactive). The viability [4] was 97.9% (inactive), the viability [5] was 96.6% (inactive) and the differential viability (reversal) ([6]; H69AR cells + 2 uM doxorubicin) was 5.55% (inactive). For the same molecule, the viability [6, 9] was 91.1%, the viability [6, 10] was 96.6% and the inhibition [7] was -5.33% (inactive). The inhibition [8] was 0.65% (inactive).
In the case of Cc1cc(C)nc(N2CCCC(C(=O)Nc3nc4ccc(S(C)(=O)=O)cc4s3)C2)n1 (stereo not given), the viability [1] was 80.5%, the Her2 level [2] was 90% (inactive) and the viability [3] was 80.5% (inactive). The viability [4] was 79.5% (inactive), the viability [5] was 83.7% (inactive) and the differential viability (reversal) ([6]; H69AR cells + 2 uM doxorubicin) was -9.45% (inactive). For the same molecule, the viability [6, 9] was 93.2%, the viability [6, 10] was 83.7% and the inhibition [7] was 0% (inactive). The inhibition [8] was 10.8% (inactive).
For Nc1ccc(C(=O)O)c(O)c1, the viability [1] was 100%, the Her2 level [2] was 113% (inactive) and the viability [3] was 100% (inactive) and 130% (inactive). For the same molecule, the viability [4] was 105% (inactive) and 87.5% (inactive), the viability [5] was 78.2% (inactive) and 90.7% (inactive) and the differential viability (reversal) ([6]; H69AR cells + 2 uM doxorubicin) was -28.9% (inactive) and 6.59% (inactive). The viability [6, 9] was 107% and 84.1%, the viability [6, 10] was 78.2% and 90.7% and the inhibition [7] was -1.82% (inactive). For the same molecule, the inhibition [8] was 15.8% (inactive).
For COC(=O)c1[nH]c2cc(OC)ccc2c1NC(=O)CCN1CCCCC1, the viability [1] was 85%, the Her2 level [2] was 114% (inactive) and the viability [3] was 85% (inactive). The viability [4] was 116% (inactive), the viability [5] was 98.2% (inactive) and the differential viability (reversal) ([6]; H69AR cells + 2 uM doxorubicin) was 2.35% (inactive). The viability [6, 9] was 95.8%, the viability [6, 10] was 98.2% and the inhibition [7] was -1.97% (inactive). The inhibition [8] was -4.43% (inactive).
In the case of CCOC(=O)CSc1nc2cc(C(=O)NCc3ccco3)ccc2c(=O)n1C1CCCCC1, the viability [1] was 112%, the Her2 level [2] was 83.5% (inactive) and the viability [3] was 112% (inactive). For the same molecule, the viability [4] was 91.7% (inactive), the viability [5] was 89.8% (inactive) and the differential viability (reversal) ([6]; H69AR cells + 2 uM doxorubicin) was 2.55% (inactive). For the same molecule, the viability [6, 9] was 87.3%, the viability [6, 10] was 89.8% and the inhibition [7] was -4.53% (inactive). For the same molecule, the inhibition [8] was 0.33% (inactive).
With CC(=O)N1CCN(C(=O)COc2ccc(Br)cc2)CC1 the viability [1] was 108%, the Her2 level [2] was 92.5% (inactive) and the viability [3] was 108% (inactive). For the same molecule, the viability [4] was 113% (inactive), the viability [5] was 105% (inactive) and the differential viability (reversal) ([6]; H69AR cells + 2 uM doxorubicin) was 20.5% (inactive). For the same molecule, the viability [6, 9] was 84.6%, the viability [6, 10] was 105% and the inhibition [7] was -2.03% (inactive). For the same molecule, the inhibition [8] was 0.16% (inactive).
With COC(=O)c1ccc(CSc2nc(-c3ccc(OC)cc3)nc3c2c(=O)n(C)c(=O)n3C)o1 the viability [1] was 100%, the Her2 level [2] was 74% (inactive) and the viability [3] was 100% (inactive). For the same molecule, the viability [4] was 85.8% (inactive), the viability [5] was 77.4% (inactive) and the differential viability (reversal) ([6]; H69AR cells + 2 uM doxorubicin) was -11.5% (inactive). The viability [6, 9] was 89%, the viability [6, 10] was 77.4% and the inhibition [7] was -4.8% (inactive). For the same molecule, the inhibition [8] was -3.11% (inactive).
In the case of CCCOc1ccc(/C(O)=C2/C(=O)C(=O)N(CCCOC)C2c2ccncc2)cc1 (stereo not given), the viability [1] was 98%, the Her2 level [2] was 84% (inactive) and the viability [3] was 98% (inactive). The viability [4] was 110% (inactive), the viability [5] was 94.5% (inactive) and the differential viability (reversal) ([6]; H69AR cells + 2 uM doxorubicin) was 7.81% (inactive). The viability [6, 9] was 86.7%, the viability [6, 10] was 94.5% and the inhibition [7] was -9.46% (inactive). For the same molecule, the inhibition [8] was 3.67% (inactive).
For CC1(C)Cc2noc(N)c2C(C)(C)N1OC(=O)c1ccccc1, the viability [1] was 107%, the Her2 level [2] was 132% (inactive) and the viability [3] was 107% (inactive). For the same molecule, the viability [4] was 104% (inactive), the viability [5] was 107% (inactive) and the differential viability (reversal) ([6]; H69AR cells + 2 uM doxorubicin) was 21.2% (inactive). For the same molecule, the viability [6, 9] was 86.2%, the viability [6, 10] was 107% and the inhibition [7] was 0% (inactive). For the same molecule, the inhibition [8] was -5.4% (inactive).
For CCN(CC)CCN1C(=O)C(O)=C(C(=O)c2cccs2)C1c1ccccn1 (stereo not given), the viability [1] was 86%, the Her2 level [2] was 82% (inactive) and the viability [3] was 86% (inactive). The viability [4] was 100% (inactive), the viability [5] was 98% (inactive) and the differential viability (reversal) ([6]; H69AR cells + 2 uM doxorubicin) was 18.6% (inactive). For the same molecule, the viability [6, 9] was 79.5%, the viability [6, 10] was 98% and the inhibition [7] was -4.86% (inactive). For the same molecule, the inhibition [8] was -1.59% (inactive).
